RGS4 block = RGS4 inhibitors, primary screen, cell-based, HEK293 M3R inducible RGS4, calcium flux; Regulator of G-protein signaling 4 (Homo sapiens), P49798; Fluo-4 calcium flux; hits give high values; triggered by carbachol at its EC20; B-score at 10 µM; 310,000 tested, 0.45% active;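 active = B-score, a plate-corrected calcium signal, over three deviations above library mean, with baseline fluorescence within five deviations of library mean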;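 also: RGS4 expression induced by doxycycline in cells with stable M3 receptor; B-score is computed from the integrated fluorescence ratio over baseline after carbachol; higher B-score means a larger calcium signal and so more RGS4 inhibition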
Target sequence (P49798 whole entry, looked up): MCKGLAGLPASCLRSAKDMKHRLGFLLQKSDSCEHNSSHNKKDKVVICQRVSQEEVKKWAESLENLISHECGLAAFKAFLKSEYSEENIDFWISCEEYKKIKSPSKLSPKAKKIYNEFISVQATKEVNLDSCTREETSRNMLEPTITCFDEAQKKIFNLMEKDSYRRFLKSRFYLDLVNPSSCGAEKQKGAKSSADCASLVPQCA
RGS4 act = RGS4 potentiators or activators, primary screen, cell-based, HEK293 M3R inducible RGS4, calcium flux. carbachol calcium flux Fluo4; hits give low values. B-score at 10 µM. 310,000 tested, 0.92% active;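 active = B-score of the integrated calcium signal more than 4 SD below the library mean, with starting fluorescence not abnormally high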;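 also: negative B-score means reduced calcium response which marks RGS4 activation or potentiation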
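System – HEK293 FlpIn-TREx cells, stable M3R, doxycycline-inducible RGS4 · Reagent – ECmax carbachol challenge · Times – compound preincubation 20 min at room temperature before agonist · Technique – Fluo4 fluorescence kinetic imaging of calcium · Measure – B score of integrated Fluo4 ratio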
MrgX1 allo act = positive allosteric modulators of MrgX1, primary screen, HEK293 cells, Fluo-4 calcium flux; 310,000 tested, 0.63% active; B-score at 10 µM; FDSS; hits give high values; Mas-related G-protein coupled receptor member X1 (Homo sapiens), Q96LB2;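 active = plate-corrected calcium response at least 3 library SD above typical, normal starting fluorescence, not activating the receptor alone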;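 also: compound read alongside a low EC10 to EC30 dose of BAM8-22 agonist; peak minus trough fluorescence over baseline measured at the second addition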
Target sequence (Q96LB2 whole entry, looked up): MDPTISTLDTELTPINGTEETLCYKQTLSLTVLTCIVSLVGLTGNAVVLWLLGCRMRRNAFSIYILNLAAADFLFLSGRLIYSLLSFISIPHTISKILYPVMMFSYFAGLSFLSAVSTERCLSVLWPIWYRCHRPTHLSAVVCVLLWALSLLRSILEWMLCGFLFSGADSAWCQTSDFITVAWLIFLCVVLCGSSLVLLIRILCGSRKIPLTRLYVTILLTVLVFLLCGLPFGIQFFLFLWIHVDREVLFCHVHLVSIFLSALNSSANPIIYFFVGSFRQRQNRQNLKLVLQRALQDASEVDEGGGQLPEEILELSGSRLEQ
MrgX1 ag = agonists of human MrgX1 receptor, primary screen, HEK293 cells, Fluo-4 calcium flux. Mas-related G-protein coupled receptor member X1 (Homo sapiens), Q96LB2. Fluo-4 calcium fluorescence, agonist mode; hits give high values. B-score at 10 µM. 310,000 tested, 0.44% active. AID 588627, 2011;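 active = calcium response B-score plate-corrected fluorescence ratio at least 3 library SD, with starting fluorescence B-score inside 5 SD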
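Test system: HEK293 cells stably expressing human MrgX1 receptor; Input: fifteen thousand cells per well; Dosing: compound delivered in addition one of three; Schedule: overnight seeding, then 1 h dark dye loading; Technique: Fluo-4 NW calcium fluorescence; Measure: B-scored fluorescence response ratio; Controls: positive and negative controls per plate.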
MrgX1 antagonist = antagonists of human MrgX1 receptor, primary screen, HEK293 cells, Fluo-4 calcium flux. BAM8-22 antagonism; hits give low values. B-score at 10 µM. 310,000 tested, 1.3% active. AID 588676, 2011;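 active = calcium-response B-score plate-corrected more than 3 library SD below zero, starting fluorescence within 5 deviations, no agonist response on first addition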;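 also: peak minus trough fluorescence over baseline after final BAM8-22 challenge near maximal dose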
MrgX1 allo conf = MrgX1 positive allosteric modulators, duplicate retest, confirmation, HEK293 cells, Fluo-4 calcium flux | 1,200 tested, 13% active | activation (ratio percentage), % at 10 µM | Fluo-4 calcium fluorescence, FDSS | shares compounds with MrgX1 allo act;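 active = ratio at least 3 SD above the weak peptide control, stable starting fluorescence, no direct agonism earlier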;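 also: compound followed by low BAM8-22 agonist challenge near EC20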
HEK293 Ca flux = nonspecific calcium signal in parental HEK293, confirmation, counter-screen for MrgX1 antagonist project, parental HEK293 cells, Fluo-4 calcium flux; Fluo-4 calcium fluorescence, FDSS; fluorescence ratio F(max-min)/F0 at 10 µM; 4,000 tested, 2% active; shares compounds with MrgX1 antagonist;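 active = duplicate-averaged calcium fluorescence ratio at least three times the standard deviation of buffer wells, a nonspecific response in parental cells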
HEK293 Ca counter = calcium response in parental HEK293 cells, primary screen, counter-screen for MrgX1 allosteric activator project, cell-based, Fluo-4 calcium flux, duplicate; fluorescence ratio F(max-min)/F0 at 10 µM; Fluo-4 fluorescence ratio; hits give high values; AID 624114, 2012; 4,000 tested, 0.4% active; shares compounds with MrgX1 antagonist;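 active = calcium fluorescence ratio, averaged over duplicates, at least 3 SD of the buffer-well ratio, meaning a nonspecific response in receptor-free cells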;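 also: untransfected parental HEK293 lacking MrgX1 used as counterscreen for MrgX1 allosteric activators; fluorescence change taken during the second addition on a kinetic imager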
HEK293 Ca cntr2 = calcium response in parental HEK293 cells, primary screen, counter-screen for MrgX1 agonist project, cell-based, Fluo-4 calcium flux, duplicate, agonist mode; shares compounds with MrgX1 antagonist; Fluo-4 calcium fluorescence (FDSS); hits give high values; fluorescence ratio F(max-min)/F0 at 10 µM; 4,000 tested, 8.7% active; AID 624115, 2012;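 active = calcium fluorescence ratio at least three times the spread of buffer wells, meaning a non-specific response in parental cells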
Of the large screens only hits and unclear results are named; the others gave an inactive call (follow-up assays come after a bar, where shown). A selection: hits, their analogues and other compounds. The true share with any hit is near 3.5%.

Cc1ccc(S(=O)(=O)N/N=C/c2cccc3nccnc23)cc1	MrgX1 allo act 20 | MrgX1 allo conf inactive | HEK293 Ca flux inactive | HEK293 Ca counter inactive | HEK293 Ca cntr2 inactive
Cc1nc(N2CCCCC2C)c2c(C)c(C(=O)Nc3cccc(C(F)(F)F)c3)sc2n1 (centres undefined)	none
CC(=O)OC1CC(C)N(C(=O)c2ccccc2)c2ccc(C)cc21 (centres undefined)	none
Cc1sc2ncnc(N3CCCC(C)C3)c2c1C (centres undefined)	MrgX1 allo act 28 | MrgX1 allo conf 25% | HEK293 Ca flux inactive | HEK293 Ca counter inactive | HEK293 Ca cntr2 inactive
Cc1ccc(S(=O)(=O)N2CCOCC2)cc1NC(=O)COC(=O)c1cc(=O)[nH]c2ccccc12	MrgX1 allo act 9.8 | MrgX1 allo conf inactive | HEK293 Ca flux inactive | HEK293 Ca counter inactive | HEK293 Ca cntr2 inactive
Cc1cc(C)c2sc(NC(=O)c3ccc([N+](=O)[O-])o3)nc2c1	MrgX1 allo act 20.5 | MrgX1 allo conf inactive | HEK293 Ca flux inactive | HEK293 Ca counter inactive | HEK293 Ca cntr2 inactive
Cc1c(C(=O)c2ccccc2)oc2ccc3ccccc3c12	MrgX1 allo act 12.6 | MrgX1 allo conf inactive | HEK293 Ca flux inactive | HEK293 Ca counter 48.1 | HEK293 Ca cntr2 inactive
CC(=O)Cc1nsc(NC(=O)c2ccc(-c3cccc(Cl)c3)o2)n1	MrgX1 allo act 13 | MrgX1 allo conf 15% | HEK293 Ca flux inactive | HEK293 Ca counter inactive | HEK293 Ca cntr2 inactive
Fc1ccccc1NC(=S)N(CCN1CCCCC1)Cc1ccco1	MrgX1 allo act 11 | MrgX1 allo conf inactive | HEK293 Ca flux inactive | HEK293 Ca counter inactive | HEK293 Ca cntr2 inactive
O=C(C1CCC(Cn2c(=S)[nH]c3ccccc3c2=O)CC1)N1CCN(c2ccccn2)CC1 (centres undefined)	none
CCOC(=O)c1cc(-c2ccc(OC)cc2)nn1-c1ccc(C(=O)O)cc1	MrgX1 allo act 6.5 | MrgX1 allo conf inactive | HEK293 Ca flux inactive | HEK293 Ca counter inactive | HEK293 Ca cntr2 inactive
COC(=O)c1ccc(Cn2nnc3c(=O)[nH]c(C4CCN(S(=O)(=O)c5cc(C)ccc5C)CC4)nc32)cc1	none
CC(=O)c1ccc(NC(=O)Nc2ccc3c(c2)nc(C)n3C)cc1	MrgX1 allo act 8.8 | MrgX1 allo conf inactive | HEK293 Ca flux inactive | HEK293 Ca counter inactive | HEK293 Ca cntr2 inactive
O=C(Cn1nc(-c2ccc3c(c2)OCCO3)ccc1=O)Nc1cccc(NC(=O)c2ccccn2)c1	none
O=C(N/C(=C\c1cccc([N+](=O)[O-])c1)C(=O)N1CCOCC1)c1ccco1	none
CN(C(=O)c1ccc2c(c1)OCO2)C1CCS(=O)(=O)C1 (centres undefined)	none
O=C(CN1C(=O)C2C3CC(C(Br)C3Br)C2C1=O)N1CCN(Cc2ccccc2)CC1 (centres undefined)	MrgX1 allo act 7.75 | MrgX1 allo conf inactive | HEK293 Ca flux inactive | HEK293 Ca counter inactive | HEK293 Ca cntr2 inactive
C/C(=C\C(=S)Nc1ccccc1)Nc1cccc2ccccc12	none
Cc1ccc(CNC(=O)CNS(=O)(=O)c2ccc(Br)s2)cc1	none
O=C(/C=C/c1ccccn1)c1ccc(Br)cc1O	none (no result: RGS4 block, RGS4 act)
OC(CN1CCCCC1)Cn1c2ccc(Cl)cc2c2cc(Cl)ccc21 (centres undefined)	MrgX1 allo act 6.67 | MrgX1 allo conf inactive | HEK293 Ca flux inactive | HEK293 Ca counter inactive | HEK293 Ca cntr2 inactive
O=C(NCCOc1ccccc1)c1ccccc1Cl	none
O=C(CC1(O)C(=O)Nc2ccccc21)c1cccc(Br)c1 (centres undefined)	none
CCc1cc(=O)oc2cc(C)cc(O)c12	none
CCOc1ccc2nc(N3CCCC(C(=O)NCC4CCCO4)C3)sc2c1 (centres undefined)	MrgX1 allo act 6.62 | MrgX1 allo conf inactive | HEK293 Ca flux inactive | HEK293 Ca counter inactive | HEK293 Ca cntr2 inactive
Cc1sc2ncnc(N3CCCCC3)c2c1C	MrgX1 allo act 6.8 | MrgX1 allo conf inactive | HEK293 Ca flux inactive | HEK293 Ca counter inactive | HEK293 Ca cntr2 inactive
CCOC(=O)C1CCN(C(=O)CN2C(=O)c3cccnc3Oc3ccccc32)CC1	MrgX1 allo act 8.3 | MrgX1 allo conf inactive | HEK293 Ca flux inactive | HEK293 Ca counter inactive | HEK293 Ca cntr2 inactive
O=C(O)C(c1ccccc1)N1C(=O)/C(=C/c2cccs2)SC1=S (centres undefined)	none
COc1ccc(CCNC(=O)C2CCCN(S(=O)(=O)c3ccc(F)cc3)C2)cc1 (centres undefined)	none
Cc1ccc(NC(=O)CSc2ccc(-c3ccccn3)nn2)cc1F	none
CC1CN(C(=S)c2cccc([N+](=O)[O-])c2)CC(C)O1 (centres undefined)	none
O=C(c1ccc(COc2ccc3c(c2)CCC3)o1)N1CCN(c2ccccc2)CC1	MrgX1 allo act 7.7 | MrgX1 allo conf inactive | HEK293 Ca flux inactive | HEK293 Ca counter inactive | HEK293 Ca cntr2 inactive
Cc1ccc(C(=O)NC2CC(=O)N(c3ccc4c(c3)OCCO4)C2)cc1[N+](=O)[O-] (centres undefined)	none
Cc1ccc(Nc2cc(C)nc3c(C)cccc23)cc1	MrgX1 allo act 7.3 | MrgX1 allo conf inactive | HEK293 Ca flux inactive | HEK293 Ca counter inactive | HEK293 Ca cntr2 inactive
O=C(Cn1nnc2ccccc21)NCc1ccccc1	MrgX1 allo act 7.2 | MrgX1 allo conf inactive | HEK293 Ca flux inactive | HEK293 Ca counter inactive | HEK293 Ca cntr2 inactive
Cc1ccc(Oc2ccc(Cl)cc2N)cc1	MrgX1 allo act 6.8 | MrgX1 allo conf inactive | HEK293 Ca flux inactive | HEK293 Ca counter inactive | HEK293 Ca cntr2 inactive
CCc1cccc(NS(=O)(=O)c2ccc3c(c2)NC(=O)C(C)S3)c1 (centres undefined)	MrgX1 allo act 16 | MrgX1 allo conf inactive | HEK293 Ca flux inactive | HEK293 Ca counter inactive | HEK293 Ca cntr2 inactive
Cc1nc2cc3c(cc2c(C)c1C(=O)OC(C)C)OCO3	MrgX1 allo act 7.1 | MrgX1 allo conf inactive | HEK293 Ca flux inactive | HEK293 Ca counter inactive | HEK293 Ca cntr2 inactive
Nc1nc(C23CC4CCC(CC(C4)C2)C3)cs1	MrgX1 allo act 7.1 | MrgX1 allo conf inactive | HEK293 Ca flux inactive | HEK293 Ca counter inactive | HEK293 Ca cntr2 inactive
